Here are results for 37 sequences from the array DNA melting data of Ke et al. (doi:10.1101/2024.01.08.574731).

Data set [1] in a line: folding enthalpy; higher = less favourable; fluorescence melt of hairpins on a sequencing array, two-state fit. The following applies: sodium 0.088 M. Summed up: (§1)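 In 50 mM Na-HEPES pH 8.0 containing 25 mM NaCl, hairpins from the library on a sequenced MiSeq flow cell were imaged for Cy3 fluorescence at 2.5 °C steps up to 60 °C, with Cy3 and quencher oligos annealed. After normalisation to pre-quench Cy3 and to control constructs, two-state fits with bootstrapping gave melting temperature and folding enthalpy. Four replicates were combined by inverse-variance weighting, and fitted temperatures were shifted up by 9.35 °C to match UV melts.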

A short description of data set [2]: melting temperature; fluorescence melt of hairpins on a sequencing array, two-state fit, raised by 9.35 °C to match UV melts. The following applies: sodium 0.088 M. Summed up:
as §1

In the case of GCTTCTCGAAAGAGTAGC (((.(((....))).))), the folding enthalpy in data set [1] was -31.1 kcal/mol. The Tm in data set [2] was determined as 47.9 °C.

Take GCTTCTGGAAACAAAAGC ((((.((....)).)))): the folding enthalpy in data set [1] is -13.1 kcal/mol. The Tm in data set [2] was 28.8 °C.

As to GCTTCTTCGAAAGAAAGC (((..(((....)))))), the folding enthalpy in data set [1] is -16 kcal/mol. Besides, the Tm in data set [2] is 30.3 °C.

In the case of GCTTGAGGAAACTCGAGC (((.(((....))).))), the folding enthalpy in data set [1] was -41.5 kcal/mol. Besides, the Tm in data set [2] is 51.5 °C.

As to GCTTGATCGAAAGATAGC (((..(((....)))))), the folding enthalpy in data set [1] was -17.7 kcal/mol. Moreover, in data set [2], the Tm came out at 29.4 °C.

On to GCTTGCCGAAAGGCCAGC (((.(((....))).))), for which, in data set [1], the folding enthalpy is -27.9 kcal/mol. Moreover, in data set [2], the Tm is 54.1 °C.

With GCTTGCGAAAGCAAAGC ((((((....))).))), in data set [1], the folding enthalpy is -22.8 kcal/mol. Moreover, the Tm in data set [2] came out at 61.4 °C.

In the case of GCTTGCGAAAGCAAGAGC ((((((....)))..))), the folding enthalpy in data set [1] is -12.3 kcal/mol. In data set [2], the Tm was 56.3 °C.

With GCTTGCGAAAGCAGGAGC ((((((....)))..))), the folding enthalpy in data set [1] is -14.3 kcal/mol. Besides, the Tm in data set [2] was 51.4 °C.

As to GCTTGGCGAAAGCAAAGC ((((.((....)).)))), the folding enthalpy in data set [1] was -36.5 kcal/mol. Besides, the Tm in data set [2] turned out to be 63.7 °C.

Consider GCTTGGCGAAAGCCACGC ((.((((....)))).)), for which the folding enthalpy in data set [1] is -19 kcal/mol. In data set [2], the Tm was found to be 58.5 °C.

Turning to GCTTGGCGAAAGCGTAGC (((..((....))..))), in data set [1], the folding enthalpy is -16.2 kcal/mol. Also, the Tm in data set [2] was found to be 39.6 °C.

Consider GCTTGGGCGAAAGCCAGC (((..(((....)))))), for which the folding enthalpy in data set [1] is -12.9 kcal/mol. The Tm in data set [2] was 48.6 °C.

With GCTTGGGGAAACCTAAGC ((((.((....)).)))), the folding enthalpy in data set [1] was -32.1 kcal/mol. Besides, the Tm in data set [2] amounted to 47.8 °C.

With GCTTGTCGAAAGACGAGC (((.(((....))).))), the folding enthalpy in data set [1] was -36.9 kcal/mol. Besides, the Tm in data set [2] was 61.3 °C.

GCTTGTGCGAAAGCAAGC (((..(((....)))))): the folding enthalpy in data set [1] was -22.9 kcal/mol. The Tm in data set [2] was 46.5 °C.

Consider GCTTGTGGAAACATAGGC ((.(.((....)).).)), for which the folding enthalpy in data set [1] was -14.7 kcal/mol. In addition, the Tm in data set [2] is 32 °C.

Consider GCTTTACCGAAAGGTAGC (((..(((....)))))), for which the folding enthalpy in data set [1] was -13 kcal/mol. Also, the Tm in data set [2] is 37.7 °C.

On to GCTTTACGAAAGTAGAGC (((.(((....))).))), for which the folding enthalpy in data set [1] is -38.9 kcal/mol. Moreover, in data set [2], the Tm amounted to 49.4 °C.

GCTTTCCGAAAGGATAGC (((.(((....))).))): the folding enthalpy in data set [1] was -35.9 kcal/mol. Moreover, the Tm in data set [2] is 51.5 °C.

For GCTTTCGAAAGAACAGC ((((((....))).))), the folding enthalpy in data set [1] is -23.7 kcal/mol. Also, the Tm in data set [2] stood at 36.8 °C.

Turning to GCTTTCGGAAACAAAAGC (((((.(....).))))), the folding enthalpy in data set [1] was -23.9 kcal/mol. The Tm in data set [2] was 35.5 °C.

For the sequence GCTTTGCGAAAGCACCGC ((..(((....)))..)), the folding enthalpy in data set [1] was -12.4 kcal/mol. In addition, in data set [2], the Tm was 39.2 °C.

Turning to GCTTTGCGAAAGCGCAGC (((..((....))..))), the folding enthalpy in data set [1] is -11.8 kcal/mol. In addition, in data set [2], the Tm was 38.7 °C.

On to GCTTTGCGAAAGCTACGC ((.(.((....)).).)), for which the folding enthalpy in data set [1] was -13.2 kcal/mol. In addition, the Tm in data set [2] came to 45.4 °C.

Take GCTTTGGGAAACTGAAGC ((((..(....)..)))): in data set [1], the folding enthalpy is -31.6 kcal/mol. The Tm in data set [2] was 35.2 °C.

For GCTTTTGGAAACAAAAGC (((((((....))))))), the folding enthalpy in data set [1] was -42.2 kcal/mol. The Tm in data set [2] amounted to 61.5 °C.

As for GCTTTTGGAAACAGAAGC ((((.((....)).)))), in data set [1], the folding enthalpy was -25.1 kcal/mol. The Tm in data set [2] came to 41.4 °C.

On to GGAAAAACGAAAGTTTCC (((..(((....)))))), for which, in data set [1], the folding enthalpy is -14.9 kcal/mol. Also, the Tm in data set [2] was determined as 35.6 °C.

Take GGAAACGAAAGTTACTCC ((((((....)))..))): in data set [1], the folding enthalpy was -10.2 kcal/mol. The Tm in data set [2] turned out to be 22.8 °C.

For the sequence GGAAACGAAAGTTCGTCC ((((((....)))..))), the folding enthalpy in data set [1] is -13 kcal/mol. The Tm in data set [2] was 24.8 °C.

With GGAAACGAAAGTTGTCC ((((((....))).))), the folding enthalpy in data set [1] is -18.2 kcal/mol. Moreover, in data set [2], the Tm was 31.5 °C.

Consider GGAAACGGAAACGTTTCC (((((((....))))))), for which the folding enthalpy in data set [1] was -45.5 kcal/mol. Besides, in data set [2], the Tm stood at 64.8 °C.

For GGAAAGGGAAACCTCTCC (((.(((....))).))), the folding enthalpy in data set [1] was -14.8 kcal/mol. In data set [2], the Tm stood at 33 °C.

With GGAAAGGGAAACCTTCCC ((.((((....)))).)), in data set [1], the folding enthalpy is -19.3 kcal/mol. Moreover, in data set [2], the Tm was found to be 33.3 °C.

Turning to GGAAAGGGAAACCTTTCC (((((((....))))))), the folding enthalpy in data set [1] was -41.9 kcal/mol. Also, in data set [2], the Tm is 55.8 °C.

With GGAAATGAAAATTTCC ((((((....)))))), the folding enthalpy in data set [1] is -29.2 kcal/mol. Moreover, the Tm in data set [2] was found to be 48.8 °C.
